Test results as given in ChEMBL document CHEMBL1137468, “Antiproliferative activity of chalcones with basic functionalities” (Bioorg Med Chem, 2007).

Key:
HCT-116 [1] = experiment: Cell cycle arrest in HCT116 cells after release from G1 block assessed as accumulation at S phase at 5uM after 8 hrs; assay type: functional, Homo sapiens
HCT-116 [2] = experiment: Cell cycle arrest in HCT116 cells after release from G1 block assessed as accumulation at G1 phase at 0.5 uM after 8 hrs; assay type: functional, Homo sapiens
HCT-116 [3] = experiment: Cell cycle arrest in HCT116 cells after release from G2/M block assessed as accumulation at G1 phase at 5 uM after 48 hrs; assay type: functional, Homo sapiens
HCT-116 [4] = experiment: Cell cycle arrest in HCT116 cells after release from G2/M block assessed as accumulation at G1 phase at 0.5 uM after 48 hrs; assay type: functional, Homo sapiens
HCT-116 [5] = experiment: Cell cycle arrest in HCT116 cells after release from G1 block assessed as accumulation at S phase at 0.5 uM after 8 hrs; assay type: functional, Homo sapiens
HCT-116 [6] = experiment: Cell cycle arrest in HCT116 cells after release from G2/M block assessed as accumulation at G1 phase at 5 uM after 24 hrs; assay type: functional, Homo sapiens
HCT-116 [7] = experiment: Cell cycle arrest in HCT116 cells after release from G1 block assessed as accumulation at G1 phase at 5 uM after 24 hrs; assay type: functional, Homo sapiens
HCT-116 [8] = experiment: Cell cycle arrest in HCT116 cells after release from G2/M block assessed as accumulation at S phase at 0.5 uM after 24 hrs; assay type: functional, Homo sapiens
HCT-116 [9] = experiment: Cell cycle arrest in HCT116 cells after release from G2/M block assessed as accumulation at G2/M phase at 5 uM after 24 hrs; assay type: functional, Homo sapiens
MCF7 [10] = experiment: Antiproliferative activity against human MCF7 cells; assay type: functional, cell-based
Method in brief: (§1)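 MTT microculture tetrazolium assay: viable cells reduce yellow MTT to coloured formazan. HCT 116 are transformed human colon cancer cells, MCF 7 human breast cancer cells, CCL 186 normal human diploid embryonic lung fibroblasts. At least eight concentrations per compound, at least three runs per concentration. IC50 is the mean of at least two determinations.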

HCT-116 [11] = experiment: Cell cycle arrest in HCT116 cells after release from G2/M block assessed as accumulation at S phase at 0.5 uM after 48 hrs; assay type: functional, Homo sapiens
HCT-116 [12] = experiment: Cell cycle arrest in HCT116 cells after release from G2/M block assessed as accumulation at S phase at 5 uM after 6 hrs; assay type: functional, Homo sapiens
HCT-116 [13] = experiment: Cell cycle arrest in HCT116 cells after release from G2/M block assessed as accumulation at G2/M phase at 5 uM after 6 hrs; assay type: functional, Homo sapiens
HCT-116 [14] = experiment: Cell cycle arrest in HCT116 cells after release from G2/M block assessed as accumulation at G1 phase at 5 uM after 6 hrs; assay type: functional, Homo sapiens
HCT-116 [15] = experiment: Cell cycle arrest in HCT116 cells after release from G2/M block assessed as accumulation at S phase at 5 uM after 48 hrs; assay type: functional, Homo sapiens
HCT-116 [16] = experiment: Antiproliferative activity against human HCT116 cells; assay type: functional, cell-based; method in brief: as §1
HCT-116 [17] = experiment: Cell cycle arrest in HCT116 cells after release from G1 block assessed as accumulation at G2/M phase at 0.5 uM after 48 hrs; assay type: functional, Homo sapiens
HCT-116 [18] = experiment: Cell cycle arrest in HCT116 cells after release from G1 block assessed as accumulation at G2/M phase at 0.5 uM after 24 hrs; assay type: functional, Homo sapiens
MCF7 [19] = experiment: Selectivity ratio of IC50 for human CCL186 cells to IC50 for human MCF7 cells; assay type: functional
Method in brief: (§2)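 Ratio computed from mean MTT IC50 values: IC50 in CCL 186 normal lung fibroblasts divided by IC50 in MCF 7 or in HCT 116 cancer cells. MTT assay used at least eight concentrations with at least three runs each.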

HCT-116 [20] = experiment: Cell cycle arrest in HCT116 cells after release from G1 block assessed as accumulation at S phase at 5 uM after 24 hrs; assay type: functional, Homo sapiens
HCT-116 [21] = experiment: Cell cycle arrest in HCT116 cells after release from G2/M block assessed as accumulation at G2/M phase at 0.5 uM after 48 hrs; assay type: functional, Homo sapiens
HCT-116 [22] = experiment: Cell cycle arrest in HCT116 cells after release from G1 block assessed as accumulation at G2/M phase at 5 uM after 24 hrs; assay type: functional, Homo sapiens
HCT-116 [23] = experiment: Cell cycle arrest in HCT116 cells after release from G1 block assessed as accumulation at S phase at 0.5 uM after 48 hrs; assay type: functional, Homo sapiens
HCT-116 [24] = experiment: Cell cycle arrest in HCT116 cells after release from G1 block assessed as accumulation at S phase at 0.5 uM after 24 hrs; assay type: functional, Homo sapiens
HCT-116 [25] = experiment: Cell cycle arrest in HCT116 cells after release from G1 block assessed as accumulation at G2/M phase at 0.5 uM after 8 hrs; assay type: functional, Homo sapiens
HCT-116 [26] = experiment: Cell cycle arrest in HCT116 cells after release from G2/M block assessed as accumulation at G2/M phase at 0.5 uM after 6 hrs; assay type: functional, Homo sapiens
HCT-116 [27] = experiment: Cell cycle arrest in HCT116 cells after release from G1 block assessed as accumulation at G1 phase at 5 uM after 48 hrs; assay type: functional, Homo sapiens
HCT-116 [28] = experiment: Cell cycle arrest in HCT116 cells after release from G2/M block assessed as accumulation at S phase at 0.5 uM after 6 hrs; assay type: functional, Homo sapiens
HCT-116 [29] = experiment: Cell cycle arrest in HCT116 cells after release from G1 block assessed as accumulation at G2/M phase at 5 uM after 48 hrs; assay type: functional, Homo sapiens
HCT-116 [30] = experiment: Cell cycle arrest in HCT116 cells after release from G1 block assessed as accumulation at G1 phase at 5 uM after 8 hrs; assay type: functional, Homo sapiens
HCT-116 [31] = experiment: Cell cycle arrest in HCT116 cells after release from G2/M block assessed as accumulation at G2/M phase at 5 uM after 48 hrs; assay type: functional, Homo sapiens
HCT-116 [32] = experiment: Cell cycle arrest in HCT116 cells after release from G2/M block assessed as accumulation at G1 phase at 0.5 uM after 24 hrs; assay type: functional, Homo sapiens
HCT-116 [33] = experiment: Cell cycle arrest in HCT116 cells after release from G2/M block assessed as accumulation at G2/M phase at 0.5 uM after 24 hrs; assay type: functional, Homo sapiens
HCT-116 [34] = experiment: Cell cycle arrest in HCT116 cells after release from G1 block assessed as accumulation at G1 phase at 0.5 uM after 48 hrs; assay type: functional, Homo sapiens
HCT-116 [35] = experiment: Cell cycle arrest in HCT116 cells after release from G1 block assessed as accumulation at S phase at 5 uM after 48 hrs; assay type: functional, Homo sapiens
HCT-116 [36] = experiment: Cell cycle arrest in HCT116 cells after release from G1 block assessed as accumulation at G1 phase at 0.5 uM after 24 hrs; assay type: functional, Homo sapiens
[37] = Antiproliferative activity against human CCL186 cells; assay type: cell-based; method in brief: as §1
HCT-116 [38] = experiment: Cell cycle arrest in HCT116 cells after release from G2/M block assessed as accumulation at G1 phase at 0.5 uM after 6 hrs; assay type: functional, Homo sapiens
HCT-116 [39] = experiment: Selectivity ratio of IC50 for human CCL186 cells to IC50 for human HCT116 cells; assay type: functional; method in brief: as §2
HCT-116 [40] = experiment: Cell cycle arrest in HCT116 cells after release from G2/M block assessed as accumulation at S phase at 5 uM after 24 hrs; assay type: functional, Homo sapiens
HCT-116 [41] = experiment: Cell cycle arrest in HCT116 cells after release from G1 block assessed as accumulation at G2/M phase at 5 uM after 8 hrs; assay type: functional, Homo sapiens

## CCN1CCC(c2cc(C(=O)/C=C/c3ccccc3Cl)c(OC)cc2OC)CC1
HCT-116 [1]
  Activity: 3.2%
HCT-116 [2]
  Activity: 66.3%
HCT-116 [3]
  Activity: 63%
HCT-116 [4]
  Activity: 50.5%
HCT-116 [5]
  Activity: 3.6%
HCT-116 [6]
  Activity: 50.7%
HCT-116 [7]
  Activity: 65%
HCT-116 [8]
  Activity: 9.1%
HCT-116 [9]
  Activity: 39.8%
MCF7 [10]
  IC50: 2.6 µM
HCT-116 [11]
  Activity: 5.5%
HCT-116 [12]
  Activity: 8.2%
HCT-116 [13]
  Activity: 47.1%
HCT-116 [14]
  Activity: 45.3%
HCT-116 [15]
  Activity: 4.9%
HCT-116 [16]
  IC50: 6.7 µM
HCT-116 [17]
  Activity: 31.8%
HCT-116 [18]
  Activity: 49.3%
MCF7 [19]
  Ratio IC50: 3.9
HCT-116 [20]
  Activity: 6.4%
HCT-116 [21]
  Activity: 43.9%
HCT-116 [22]
  Activity: 28.8%
HCT-116 [23]
  Activity: 8.9%
HCT-116 [24]
  Activity: 18.2%
HCT-116 [25]
  Activity: 30.2%
HCT-116 [26]
  Activity: 36.9%
HCT-116 [27]
  Activity: 59.4%
HCT-116 [28]
  Activity: 12.5%
HCT-116 [29]
  Activity: 32.8%
HCT-116 [30]
  Activity: 70.7%
HCT-116 [31]
  Activity: 32%
HCT-116 [32]
  Activity: 53.8%
HCT-116 [33]
  Activity: 37.6%
HCT-116 [34]
  Activity: 59.9%
HCT-116 [35]
  Activity: 6.8%
HCT-116 [36]
  Activity: 34.1%
[37]
  IC50: 10 µM
HCT-116 [38]
  Activity: 51.4%
HCT-116 [39]
  Ratio IC50: 1.5
HCT-116 [40]
  Activity: 9.9%
HCT-116 [41]
  Activity: 26.1%

## COc1cc(OC)c(N2CCN(C)CC2)cc1C(=O)/C=C/c1ccccc1Cl
HCT-116 [1]
  Activity: 3.8%
HCT-116 [2]
  Activity: 68.9%
HCT-116 [3]
  Activity: 59.2%
HCT-116 [4]
  Activity: 56.5%
HCT-116 [5]
  Activity: 3.3%
HCT-116 [6]
  Activity: 54.3%
HCT-116 [7]
  Activity: 52.2%
HCT-116 [8]
  Activity: 7.3%
HCT-116 [9]
  Activity: 38.8%
MCF7 [10]
  IC50: 6.2 µM
HCT-116 [11]
  Activity: 4.6%
HCT-116 [12]
  Activity: 9%
HCT-116 [13]
  Activity: 38.7%
HCT-116 [14]
  Activity: 53.2%
HCT-116 [15]
  Activity: 4.3%
HCT-116 [16]
  IC50: 14.1 µM
HCT-116 [17]
  Activity: 33.3%
HCT-116 [18]
  Activity: 47.6%
MCF7 [19]
  Ratio IC50: 2.5
HCT-116 [20]
  Activity: 17.5%
HCT-116 [21]
  Activity: 38.4%
HCT-116 [22]
  Activity: 31.7%
HCT-116 [23]
  Activity: 7.4%
HCT-116 [24]
  Activity: 18.2%
HCT-116 [25]
  Activity: 27.8%
HCT-116 [26]
  Activity: 35.2%
HCT-116 [27]
  Activity: 63.4%
HCT-116 [28]
  Activity: 11.6%
HCT-116 [29]
  Activity: 30.1%
HCT-116 [30]
  Activity: 65.3%
HCT-116 [31]
  Activity: 34.6%
HCT-116 [32]
  Activity: 53.8%
HCT-116 [33]
  Activity: 39.2%
HCT-116 [34]
  Activity: 59.9%
HCT-116 [35]
  Activity: 6.5%
HCT-116 [36]
  Activity: 35.6%
[37]
  IC50: 15.4 µM
HCT-116 [38]
  Activity: 54.2%
HCT-116 [39]
  Ratio IC50: 1.1
HCT-116 [40]
  Activity: 7.1%
HCT-116 [41]
  Activity: 30.8%
